# From PubChem
# Shown are actives, neighbours in structure and some others; about 2.7% of the full set was active somewhere.
# V1aR counter = V1a receptor agonism, counter-screen for OXTR agonists; activation, % at 3 µM; 0.25% of 320,000 active; AID 2797; P37288; CHO-V1R cells, Fluo-8 calcium fluorescence, agonist mode; 0% DMSO, 100% 3 nM vasopressin;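 active = activation above the mean activation of all tested compounds plus 3 SD, per screening run, cut at about 20% in these data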;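 note: signal is peak over basal fluorescence ratio across a 100 second FLIPR read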
# OX1R antag-1 = antagonists of human orexin 1 receptor (OX1R); 1.8% of 330,000 active; AID 485270; inhibition, % at 6.6 µM; OX1R-expressing cells, FRET antagonist read-out; in the data active = inhibition mostly above about 38%, no sharp cut-off; inactive = mostly below about 40%;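 note: 0% = agonist challenge alone and 100% = reference antagonist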
# CHO parental Ca = counter-screen for OX1R antagonists: effect in parental CHO cells | AID 463079 | 0.63% of 330,000 active | inhibition, % at 5.6 µM | parental CHO-K1, ATP-induced calcium, Fluo-8 fluorescence;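 active = inhibition above that plate's mean sample inhibition plus 3 SD, cut at about 26% in these data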;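 note: 0% = ATP-challenged DMSO wells and 100% = DMSO wells without ATP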
#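 Material: parental CHO cells / Compound: single nominal dose of 5.6 µM per compound / Signal: Fluo-8 fluorescence / Replicates: singlicate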
# OXTR ag = activates the human oxytocin receptor; CHO-OTR cells, Fluo-8 calcium fluorescence; normalized: DMSO 0%, oxytocin 100%; activation, % at 3 µM; P30559; 0.32% of 320,000 active; AID 2435;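 active = activation above the mean of all tested compounds plus 3 SD, cutoff set per screening run, cut at about 20% in these data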;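 note: peak over basal fluorescence ratio from a 100 s FLIPR kinetic read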
# Target sequence (P30559 whole entry, looked up): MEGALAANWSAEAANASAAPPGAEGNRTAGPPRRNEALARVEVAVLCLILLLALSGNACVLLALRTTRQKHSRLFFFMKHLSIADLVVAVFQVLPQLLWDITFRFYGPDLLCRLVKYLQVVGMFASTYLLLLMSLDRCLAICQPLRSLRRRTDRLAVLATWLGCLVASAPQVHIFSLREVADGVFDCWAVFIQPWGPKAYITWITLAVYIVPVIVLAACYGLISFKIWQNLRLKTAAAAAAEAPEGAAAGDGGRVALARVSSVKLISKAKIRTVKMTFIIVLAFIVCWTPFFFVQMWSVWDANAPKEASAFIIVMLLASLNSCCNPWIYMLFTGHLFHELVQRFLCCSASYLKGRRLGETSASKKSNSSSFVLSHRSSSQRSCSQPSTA
# OX1R antag-2 = antagonists of human orexin 1 receptor | O43613 | CHO/OX1R cells, Fluo-8 calcium fluorescence, orexin A | inhibition, % at 5 µM | 0.43% of 330,000 active;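 active = inhibition above its plate's threshold, mean inhibition of all tested compounds on the plate plus 3 SD, cut at about 37% in these data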;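 note: 0% = orexin A challenge wells and 100% = SB-334867-A antagonist wells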
# OXTR potentiator = potentiators of human oxytocin receptor. P30559. CHO-OTR cells, Fluo-8 calcium fluorescence, potentiator mode; 0% = oxytocin EC15, 100% = EC100. activation, % at 3 µM. 0.061% of 320,000 active;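 active = activation above that plate's cutoff, the mean activation of tested compounds plus 3 SD, cut at about 6.6% in these data, passing the limit was not always enough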;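 note: 100% uses oxytocin at 75 nM as the full agonist control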
#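 Dosing: Single dose, 3.0 µM nominal final compound concentration | Material: Human OTR in CHO cells | Technique: Kinetic Fluo-8 calcium fluorescence | Benchmarks: EC15 oxytocin alone as 0%, 75 nM oxytocin as 100% | Probe or stimulus: Oxytocin at about EC15, sub-maximal agonist stimulus | Incubation: Compound 6 min at room temperature before oxytocin, 100 s read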
# Numbers without * were called inactive; . = not tested or not shown.
SMILES,V1aR counter,OX1R antag-1,CHO parental Ca,OXTR ag,OX1R antag-2,OXTR potentiator
N#CCCCCn1ccc(NC(=O)c2ccc(Cl)cc2O)n1,1.8,16.6,5.2,0.0,-5.6,5.3
CC(C)CC[n+]1ccccc1/C=C/c1ccc(N(C)C)cc1,12.1,32.3,60.7*,12.8,28.7,-17.9
Cc1cccc(OCc2nnc(SCC(=O)N(C(C)C)C(C)C)n2Cc2ccco2)c1C,-0.3,35.8*,-36.2,-1.4,8.0,-5.0
C=C(C)COc1ccc(-c2[nH]ncc2Oc2cccc(OC)c2)c(O)c1,0.6,13.4,74.5*,-1.2,31.2,-9.4
COc1ccc(/C=C2\N=C(c3ccccc3)NNC2=O)cc1,-0.3,22.7,-6.0,-0.7,-22.1,-1.1
Cc1nn(-c2ccccc2)c2sc(-c3n[nH]c(=S)o3)cc12,1.7,40.9*,-13.7,0.0,5.0,-0.1
C[C@@]12C(=O)Nc3cc(F)ccc3C(=O)N1[C@H]1c3ccccc3OC[C@@H]1[C@@H]2c1ccccc1,2.9,17.0,-12.0,-0.1,-24.9,-3.0
O=C(Nc1ccc(Cl)c(C(F)(F)F)c1)[C@@H]1CC=C[C@@H]2CCN(C3CCCCC3)C(=O)[C@@H]21,0.0,10.6,-9.2,-1.9,0.0,-12.2
COc1ccc(CCN2Cc3c(cccc3[N+](=O)[O-])C2=O)cc1OC,0.9,37.6*,-1.5,1.9,-27.0,-7.6
O=C(Nc1ccnc(-c2ccncc2)n1)C1CC1,-0.2,-0.9,1.8,1.7,2.9,1.3
COC(=O)c1ccccc1NC(=O)CCCn1nc([N+](=O)[O-])c(Br)c1C,0.2,75.0*,-16.7,-0.9,3.7,2.9
NC(=O)C1CCN(C(=O)NC2CC(=O)N(c3ccc4c(c3)OCCO4)C2)CC1 (centres undefined),-0.1,17.1,-0.2,0.5,6.0,1.9
CCCSc1nnc2nc3c(nn12)c1ccccc1n3C,-1.6,66.0*,1.1,-2.1,1.8,-5.9
CC1CCCCC12NC(=O)N(CC(=O)NCCc1ccc(S(N)(=O)=O)cc1)C2=O (centres undefined),0.3,2.1,6.7,-0.4,9.7,0.8
CCN1C(=O)/C(=C/c2ccc(N3CCCC3)cc2)NC1=S,91.1*,27.4,62.0*,109.6*,73.8*,-19.8
Cc1ccc(Cn2c(=N)n(CC(O)COc3ccccc3)c3ccccc32)cc1 (centres undefined),28.2*,-7.2,41.2*,28.0*,52.0*,-11.5
O=C(NC1CCCC1)c1ccc2c(c1)S(=O)(=O)c1ccccc1C2=O,-0.5,64.6*,-16.1,0.6,-16.0,-4.4
Cc1noc(C)c1COc1ccc(C(=O)N2CCN(c3ccccn3)CC2)cc1,-0.6,0.4,0.8,-1.9,-9.5,-6.2
COc1ccc(Cn2nc(C)cc2C)cc1OC,0.9,16.9,98.6*,-0.1,-8.7,1.7
NC(=O)CN1C(=O)C(O)(CC(=O)c2ccccc2O)c2ccccc21 (centres undefined),1.1,55.6*,2.8,1.7,5.8,-3.1
COc1cc(NC(=O)C[n+]2ccc(C(=O)c3ccccc3)cc2)cc(OC)c1,1.9,42.5*,-0.4,0.2,4.9,-5.3
N#Cc1nc(COc2ccccc2)oc1N1CCCCCC1,-0.8,24.7,54.1*,-1.1,-22.6,-4.7
CCOC(=O)Cc1csc(SCC(=O)Nc2cc(Cl)ccc2Oc2ccccc2)n1,3.1,53.8,62.0*,2.4,61.0*,-16.6
Cc1cc(O)c(C(C)C)cc1N=Nc1ccccc1C(=O)O,5.5,64.6,-9.9,4.0,18.1,-0.4
O=C(Cc1csc(NC(=O)Nc2ccc(Cl)cc2)n1)NC1CCCC1,11.4,16.0,34.9*,6.4,14.2,-18.1
SMILES,V1aR counter,OX1R antag-1,CHO parental Ca,OXTR ag,OX1R antag-2,OXTR potentiator
CCOc1cc(/C=N/NC(=O)c2cccnc2)ccc1OCC(=O)N1CCOCC1,0.3,13.9,-8.9,-0.7,-10.1,-11.8
O=C(CCn1cnnn1)Nc1cccc(F)c1,0.4,14.8,-2.0,0.6,1.0,-0.5
COC(=O)c1ccc(-c2n[nH]c(=O)c3ccccc23)cc1,-0.4,43.2*,0.8,-0.6,-11.1,-0.4
CN(C)S(=O)(=O)c1ccc(C(=O)OCC(=O)c2csc(N3CCCCC3)n2)cc1,16.7,7.9,-5.6,13.4,3.2,-11.6
N#Cc1ccc(CN2CCN(C(=O)c3ccc(S(=O)(=O)N4CCCCCC4)cc3)CC2)cc1,7.0,4.5,-27.4,6.4,3.8,-8.2
Cc1c(Cl)c([N+](=O)[O-])nn1CCCC(=O)Nc1cccc(Cl)c1Cl,4.9,63.7,-17.7,1.7,4.7,-3.8
O=C(N/N=C/c1ccccn1)c1cc(-c2ccc(Cl)cc2)nc2ccccc12,-0.1,5.0,-17.4,-0.5,-11.2,-6.4
COc1ccc(/C=C2\SC(=N)N(c3nccs3)C2=O)cc1OC,2.1,72.6*,26.4*,1.7,27.6,-7.4
c1ccc(-n2nnnc2-c2cnc(-c3ccncc3)nc2-c2cccs2)cc1,1.2,46.5*,-10.6,-1.4,20.8,-9.2
CCN(CC)S(=O)(=O)c1ccc(Cl)c(NC(=S)NC(=O)C2CCCC2)c1,3.4,9.0,44.5*,4.0,67.2*,-11.0
COc1ccc(C(=O)Nc2ccc(C3CC3(Cl)Cl)cc2)cc1 (centres undefined),7.7,39.4,36.8*,15.5,10.2,-14.9
CCOC(=O)C1=C(COC(=O)c2ccc([N+](=O)[O-])s2)NC(=O)NC1C (centres undefined),1.9,36.7*,0.2,2.1,-18.2,-5.5
O=C(Cn1nc(-c2ccc3c(c2)OCCO3)ccc1=O)Nc1ccc(-n2cnnn2)cc1,0.2,14.8,29.2*,-0.8,10.1,-8.0
CC(C)CC(=O)Nc1nnc(S(=O)(=O)N(C)Cc2ccco2)s1,-0.1,12.8,-16.2,-0.1,-14.7,-12.7
Cc1cccc(C(C(=O)NC2CCCCC2)N(Cc2cccnc2)C(=O)c2csnn2)c1 (centres undefined),0.4,15.9,-34.6,-0.6,-43.6,-6.0
CCOC(=O)CSC1=NC(=O)/C(=C\c2ccc(Cl)cc2)S1,7.2,72.2*,-4.8,5.9,5.1,-18.6
Cc1oc(-c2ccccc2Cl)nc1CN(C)C(C)c1ccon1 (centres undefined),-1.1,8.5,-17.1,-1.6,-35.8,0.8
Cc1ccccc1Cn1c(C)nc2ccccc21,12.4,63.7,41.3*,8.9,13.2,-14.3
CCC[C@@H]1CCCO[C@@](C(=O)NCCN2CCOCC2)(C(F)(F)F)C1,-0.1,39.9,-11.4,-0.3,-2.7,-4.7
CCOc1ccc(CCNC(=O)CS(=O)Cc2nc(-c3ccc(C)cc3)oc2C)cc1OCC (centres undefined),1.4,26.7,-30.6,-1.1,-1.4,0.0
Cc1ccccc1C1NC(=S)NC2=C1C(=O)CCC2 (centres undefined),0.8,23.3,-5.0,1.2,-8.6,8.3
CCc1ccc(NC(=O)c2nc(S(=O)(=O)Cc3ccccc3)ncc2Cl)cc1,0.5,23.5,57.3*,-1.3,63.2*,-8.3
